Assay results collected from several papers.
Each line is one published result; the experiments were not run side by side.
HTR4: 5-hydroxytryptamine receptor 4 (HTR4, Homo sapiens, UniProt Q13639)
ADORA2B: Adenosine receptor A2b (ADORA2B, Homo sapiens, UniProt P29275)
MMP13: Collagenase 3 (MMP13, Homo sapiens, UniProt P45452)

Cc1c(-c2ccccc2)oc2c(C(=O)OCCN3CCCCC3)cccc2c1=O  Ki (HTR4; cell-free assay; radioligand; cell membranes): > 10000 nM
COc1ccc(CCCn2ncc3c2nc(N)n2nc(-c4ccco4)nc32)cc1  Ki (Adenosine receptor A1 (Mus musculus, UniProt Q60612); ligand displacement; radioligand; cell membranes): 765 nM
OC[C@@]12C[C@@H]1[C@@H](n1cnc3c(NC(C4CCCC4)C4CCCC4)nc(Cl)cc31)[C@H](O)[C@@H]2O  Ki (Beta-3 adrenergic receptor (ADRB3, Homo sapiens, UniProt P13945); cell-free assay; radioligand): 4700 nM
CCCCCCCCCCCCCC#CC(=O)O  Ki (Fatty acid synthase (Plasmodium falciparum, UniProt Q965D7); enzyme activity; inhibitor): 4750 nM
Nc1ncnc2c1ncn2[C@@H]1O[C@H](COP(=O)(O)OP(=O)(O)O)[C@@H](O)[C@H]1O  Ki (nod (Drosophila melanogaster, UniProt P18105); enzyme activity; inhibitor): ~2000 nM
CCCCn1c(=O)c2[nH]c(C34CC5CC(CC3C5)C4)nc2n(CCCO)c1=O  Ki (ADORA2B; ligand displacement; radioligand; cell membranes): 48.6 nM
CCCCN1CCC(COC(=O)c2ccc(N)c(OCF)c2)CC1  Ki (HTR4; ligand displacement; radioligand): 0.8 nM
N=C(N)N1CCC[C@H]1c1nc(-c2ccc(CCC3CCCCC3)c(C(F)(F)F)c2)no1  Ki (Sphingosine kinase 2 (Sphk2, Mus musculus, UniProt Q9JIA7); enzyme activity; inhibitor): 110 nM
CCCCN1CCCn2c1nc1c2c(=O)n(C)c(=O)n1C  Ki (ADORA2B; ligand displacement; radioligand; cell membranes): > 10000 nM
Oc1nc(SCc2ccc(Cl)cc2)nc2c1CCC2  Ki (MMP13; enzyme activity; inhibitor): 3300 nM
CC(C)N1CCCn2c1nc1c2c(=O)n(C)c(=O)n1C  Ki (ADORA2B; ligand displacement; radioligand; cell membranes): > 10000 nM
COC(=O)c1ccc(CSc2nc3c(c(=O)[nH]2)CCC3)cc1  Ki (MMP13; enzyme activity; inhibitor): 1500 nM
CCCC(C)N1CCCn2c1nc1c2c(=O)n(C)c(=O)n1C (stereo not shown)  Ki (ADORA2B; ligand displacement; radioligand; cell membranes): > 10000 nM
C[C@]12CCC(=O)C=C1CC[C@@H]1[C@@H]2[C@@H](O)C[C@@]2(C)[C@H]1CC[C@]2(O)C(=O)CO  Ki (G-protein coupled estrogen receptor 1 (GPER1, Homo sapiens, UniProt Q99527); ligand displacement; radioligand): 4400 nM
C=CCN1CCCn2c1nc1c2c(=O)n(C)c(=O)n1C  Ki (ADORA2B; ligand displacement; radioligand; cell membranes): > 10000 nM
C[C@H]1CN(C2COC2)CCN1c1ccc(Nc2cc(-c3ccnc(N4CCn5c(cc6c5CC(C)(C)C6)C4=O)c3CO)cn(C)c2=O)nc1  Ki (Solute carrier organic anion transporter family member 1B1 (SLCO1B1, Homo sapiens, UniProt Q9Y6L6); transporter uptake; inhibitor; HEK293): 1940 nM
